This note sets out measurements from ChEMBL document CHEMBL5321292, “Targeting Cytotoxic Agents through EGFR-Mediated Covalent Binding and Release” (J Med Chem, 2023).

As a reminder, the pIC50 is the IC50 on a negative log10 scale, so that one unit is a factor of ten.

Series [1] can be described thus: Stability of compound assessed as formation of 5-fluorouracil by measuring half life.
In series [2] the test system is A-431. Description: Antiproliferative activity against human A-431 cells assessed as cell growth inhibition measured after 72 hrs by SRB assay. Conditions: A-431, read-out: pGI50 (converted). The series is classed as functional, cell-based. For orientation: Sulforhodamine B stains cellular protein and so reports cell mass.
Series [3] addresses T1, Epidermal growth factor receptor (Homo sapiens, UniProt P00533). Put plainly: Inhibition of EGFR phosphorylation in human A-431 cells at 10 uM incubated for 4 hr by Western blot analysis. The series is classed as cell-based. The method, boiled down:
(§1)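 A431 cells treated for 4 h and lysed in Phosphosafe buffer with protease inhibitors. Western blot probed with anti-EGFR and anti-pEGFR primary antibodies (1:1000 in 5% BSA) plus a loading control, then HRP-conjugated secondary antibodies. Bands detected by ECL.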
On the technique in general: Immunoblotting shows a protein as a band on a membrane.

Series [4] deals with T1, Epidermal growth factor receptor. Description: Inhibition of EGFR phosphorylation in human A-431 cells at 1 uM incubated for 4 hr by Western blot analysis. The series is classed as cell-based. Put shortly: as §1
Series [5] has the same target. Put plainly: Inhibition of EGFR in human A-431 cells incubated for 2.5 hrs by HTRF analysis. The series is classed as cell-based. The method, boiled down: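 A431 cells plated at 20 000/well and allowed to adhere for 24 h. Treated 2.5 h in duplicate (0.1% DMSO), then stimulated with 100 ng/mL EGF for 30 min. Lysed 30 min at room temperature. HTRF measured pEGFR (Tyr1068) and total EGFR at 665/620 nm. Values taken as pEGFR/total EGFR ratio, expressed as % of 0 μM control.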
For orientation: In TR-FRET formats the signal depends on donor and acceptor labels being close together.

The target of series [6] is Epidermal growth factor receptor (Mus musculus, UniProt Q01279). Put plainly: Inhibition of C-terminal his6-tagged mouse EGFR by TR-FRET assay.
The target of series [7] is T1, Epidermal growth factor receptor. Description: Inhibition of EGFR phosphorylation in human A-431 cells incubated for 4 hr.
The test system of series [8] is A-431. Description: Antiproliferative activity against human A-431 cells assessed as cell growth inhibition measured after 72 hrs in presence of 5-fluorouracil by SRB assay. The series is classed as functional, cell-based. The note with it: A-431, 72 h. The method, boiled down: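 A431 cells (ECACC) seeded day 0 at exponential-growth density in DMEM + 10% FBS. Compound diluted in medium and added day 1, final DMSO 0.1%. Incubated 72 h at 37 °C, 5% CO2. Fixed with 50% TCA at 4 °C for 1 h, stained with 0.4% SRB for 30 min, washed with 1% AcOH, solubilised in 10 mM Tris pH 10.5. Absorbance read at 570 nm.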

pIC50: −log10 of the molar value. The source made the active and inactive calls. The rule behind the calls is not given here.

T1 sequence (P00533 whole entry): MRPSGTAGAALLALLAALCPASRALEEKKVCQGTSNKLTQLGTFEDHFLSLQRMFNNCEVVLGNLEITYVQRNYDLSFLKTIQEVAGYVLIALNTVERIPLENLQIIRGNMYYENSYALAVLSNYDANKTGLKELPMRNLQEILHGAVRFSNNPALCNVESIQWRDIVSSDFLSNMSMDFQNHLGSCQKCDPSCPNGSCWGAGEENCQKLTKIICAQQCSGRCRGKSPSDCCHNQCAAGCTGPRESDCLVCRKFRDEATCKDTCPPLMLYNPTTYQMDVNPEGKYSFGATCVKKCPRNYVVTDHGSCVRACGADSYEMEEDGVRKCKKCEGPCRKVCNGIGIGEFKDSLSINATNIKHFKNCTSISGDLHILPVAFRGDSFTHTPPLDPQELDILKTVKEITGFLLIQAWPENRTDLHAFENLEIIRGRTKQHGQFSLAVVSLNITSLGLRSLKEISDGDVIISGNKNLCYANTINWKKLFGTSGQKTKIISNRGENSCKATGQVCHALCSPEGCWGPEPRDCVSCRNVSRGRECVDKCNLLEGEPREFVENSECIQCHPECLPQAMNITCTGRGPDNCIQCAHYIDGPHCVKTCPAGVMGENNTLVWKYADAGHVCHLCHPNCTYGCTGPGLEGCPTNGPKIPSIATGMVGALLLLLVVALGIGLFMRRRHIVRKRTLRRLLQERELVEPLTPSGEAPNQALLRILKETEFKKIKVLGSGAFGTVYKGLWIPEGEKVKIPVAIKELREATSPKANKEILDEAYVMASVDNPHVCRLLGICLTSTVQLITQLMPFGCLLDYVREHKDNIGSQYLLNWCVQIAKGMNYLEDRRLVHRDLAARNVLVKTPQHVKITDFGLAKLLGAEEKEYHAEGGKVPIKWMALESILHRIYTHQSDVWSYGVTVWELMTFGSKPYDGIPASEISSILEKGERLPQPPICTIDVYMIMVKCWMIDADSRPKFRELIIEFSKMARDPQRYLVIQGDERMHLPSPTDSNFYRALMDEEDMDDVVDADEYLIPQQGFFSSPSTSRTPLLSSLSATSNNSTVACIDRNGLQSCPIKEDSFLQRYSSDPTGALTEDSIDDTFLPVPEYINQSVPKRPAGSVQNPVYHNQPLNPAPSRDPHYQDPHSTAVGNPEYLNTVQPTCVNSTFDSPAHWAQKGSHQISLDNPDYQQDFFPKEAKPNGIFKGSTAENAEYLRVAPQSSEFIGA
Chain of Epidermal growth factor receptor (Mus musculus, UniProt Q01279) (Q01279 whole entry): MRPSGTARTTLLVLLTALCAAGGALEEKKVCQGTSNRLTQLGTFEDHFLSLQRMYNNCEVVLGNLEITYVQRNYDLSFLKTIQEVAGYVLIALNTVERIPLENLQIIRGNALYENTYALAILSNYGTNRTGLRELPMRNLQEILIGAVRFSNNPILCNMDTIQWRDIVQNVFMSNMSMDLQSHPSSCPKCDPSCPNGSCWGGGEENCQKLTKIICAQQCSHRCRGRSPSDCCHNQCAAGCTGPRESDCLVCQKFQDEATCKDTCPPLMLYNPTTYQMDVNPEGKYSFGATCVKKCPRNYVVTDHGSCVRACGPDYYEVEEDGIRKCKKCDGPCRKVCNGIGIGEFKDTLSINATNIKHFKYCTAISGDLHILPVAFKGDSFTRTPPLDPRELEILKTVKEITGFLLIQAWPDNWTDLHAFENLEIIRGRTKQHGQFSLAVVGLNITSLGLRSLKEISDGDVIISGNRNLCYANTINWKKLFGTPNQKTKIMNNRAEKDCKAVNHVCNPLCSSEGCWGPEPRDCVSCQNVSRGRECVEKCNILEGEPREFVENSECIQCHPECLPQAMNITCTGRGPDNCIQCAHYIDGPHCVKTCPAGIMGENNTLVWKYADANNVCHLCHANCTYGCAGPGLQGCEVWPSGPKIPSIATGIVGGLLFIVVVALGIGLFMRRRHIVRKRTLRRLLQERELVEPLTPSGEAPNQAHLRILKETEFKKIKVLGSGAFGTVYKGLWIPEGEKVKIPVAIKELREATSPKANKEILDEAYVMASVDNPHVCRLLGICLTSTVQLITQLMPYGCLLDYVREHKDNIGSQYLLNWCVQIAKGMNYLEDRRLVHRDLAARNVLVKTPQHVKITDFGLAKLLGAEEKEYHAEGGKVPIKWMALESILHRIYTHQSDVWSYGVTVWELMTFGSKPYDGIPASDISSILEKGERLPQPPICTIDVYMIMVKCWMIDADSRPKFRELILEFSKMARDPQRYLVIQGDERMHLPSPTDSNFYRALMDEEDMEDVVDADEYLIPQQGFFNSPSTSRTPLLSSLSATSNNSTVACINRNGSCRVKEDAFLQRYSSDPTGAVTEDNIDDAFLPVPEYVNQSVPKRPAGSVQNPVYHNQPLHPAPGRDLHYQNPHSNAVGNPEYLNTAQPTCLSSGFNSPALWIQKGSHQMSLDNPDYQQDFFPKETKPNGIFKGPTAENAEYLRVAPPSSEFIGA

With `O=C(/C=C/n1cc(F)c(=O)[nH]c1=O)Oc1ccc(F)cc1`, in series [1], the t1/2 stood at 3 h.

As for `COc1cc2ncnc(Nc3ccc(F)c(Cl)c3)c2cc1OC(=O)/C=C/n1cc(F)c(=O)[nH]c1=O`, the GI50 in the series on A-431 [2] was 5010 nM. In series [3], the inhibition result was “Active”. In addition, the inhibition result in series [4] is “inactive”. Moreover, the negative-log IC50 (pIC50) is 7.80 in series [5], 6.80 in series [6] and 7.80 in series [7].

As to `COc1cc2ncnc(Nc3ccc(F)c(Cl)c3)c2cc1OC(=O)/C=C/CN1CCCCC1`, in series [4], the inhibition entry was “Active”. Moreover, the pIC50 in the series on A-431 [8] is 6.20.

For `COc1ccc(OC(=O)/C=C/n2cc(F)c(=O)[nH]c2=O)cc1`, in series [1], the t1/2 was determined as 36 h.

For `O=C(/C=C/n1cc(F)c(=O)[nH]c1=O)Cc1ccccc1`, the t1/2 in series [1] is on record as ~ 36 hr.

For the molecule `COCCOCCOc1ccc(NC(=O)/C=C/n2cc(F)c(=O)[nH]c2=O)cc1`, in series [1], the t1/2 came out at 10 h.

Regarding `O=C(/C=C/n1cc(F)c(=O)[nH]c1=O)Oc1ccc(Cl)cc1`, in series [1], the t1/2 came to 2.9 h.

With `N#Cc1ccc(OC(=O)/C=C/n2cc(F)c(=O)[nH]c2=O)cc1`, the t1/2 in series [1] is 2.5 h.

For `O=C(/C=C/n1cc(F)c(=O)[nH]c1=O)Oc1ccc([N+](=O)[O-])cc1`, the t1/2 in series [1] turned out to be 0.1 h.

Regarding `COc1cc2ncnc(Nc3ccc(F)c(Cl)c3)c2cc1NC(=O)/C=C/n1cc(F)c(=O)[nH]c1=O`, the pIC50 is 5.60 in series [5], 7.30 in series [6] and 5.60 in series [7].
